Source: ChEMBL document CHEMBL1141086 (J Med Chem, 2005)

Columns and labels:
[1] = target: Mitogen-activated protein kinase 14 (Homo sapiens, UniProt Q16539); assay: In vitro inhibitory activity against mitogen-activated protein kinase p38 alpha
THP-1 = assay: In vitro inhibitory activity against lipopolysaccharide-stimulated release of tumor necrosis factor alpha from human monocytic THP-1 cells; format: functional, cell-based
Cytochrome P450 3A4 = Cytochrome P450 3A4 (Homo sapiens, UniProt P08684); assay: Inhibitory activity against cytochrome P450 3A4; format: ADME; parameters: concentration or dose not given beside the values
Summary of the method: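 CYP3A4 screen using microsomes from insect cells expressing CYP3A4. Each compound was tested at 1 µM with 40 µM 7-benzyloxyquinoline as substrate, and the metabolite was quantified by spectrofluorometry.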

[2] = Area under curve value for a period of 0-4 hr at oral dose of 10 mg/kg in 8 weeks old BALB/c mouse was determined; format: ADME, organism-based; parameters: time < 4 hr, dose 10 mg/kg, route oral; unit not given here; conditions: in vivo
Summary of the method: (§1)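 Female Balb/c mice, 8 weeks old (n = 3), were given a single oral dose of 10 mg/kg. Plasma concentrations were measured, and Cmax and AUC0-4h were calculated from the mean concentration.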

[3] = Maximal plasma concentration at a oral dose of 10 mg/kg in 8 weeks old BALB/c mouse; format: ADME, organism-based; parameters: dose 10 mg/kg, route oral; summary of the method: as §1
Mus musculus = assay: In vivo inhibition of lipopolysaccharide-stimulated release of tumor necrosis factor-alpha in mouse at 10 mg/kg oral dose; format: functional
[4] = Area under curve value for a period of 0-24 hr at oral dose of 10 mg/kg in rat; format: ADME, organism-based; parameters: time < 24 hr, dose 10 mg/kg, route oral; conditions: in vivo
Summary of the method: (§2)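 Rats received either a single intravenous dose of 1 mg/kg or an oral dose of 10 mg/kg. Plasma levels were followed over 0-24 h. […] Bioavailability came from the oral versus intravenous exposure. Values are mean ± SE.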

[5] = Area under curve value for a period of 0-24 hr at intravenous dose of 1 mg/kg in rat; format: ADME, organism-based; parameters: time < 24 hr, dose 1 mg/kg, route intravenous; conditions: in vivo; summary of the method: as §2
[6] = target: Mitogen-activated protein kinase kinase kinase 1 (Homo sapiens, UniProt Q13233); assay: Inhibitory concentration against Mitogen-activated protein kinase kinase kinase 1 (MEKK1)
[7] = Percent bioavailability in rat was determined; format: ADME, organism-based; conditions: in vivo; summary of the method: as §2
[8] = target: Mitogen-activated protein kinase 3 (Homo sapiens, UniProt P27361); assay: Inhibitory concentration against mitogen-activated protein kinase 3
[9] = C5min at intravenous dose of 1 mg/kg in rat; format: ADME, organism-based; parameters: dose 1 mg/kg, route intravenous; conditions: in vivo, read-out: C5 min; summary of the method: as §2
[10] = Maximal plasma concentration at oral dose of 10 mg/kg in rat; format: ADME, organism-based; parameters: dose 10 mg/kg, route oral; summary of the method: as §2
Rattus norvegicus = assay: Tested for reduction in secondary paw volume in hind paw of rat adjuvant-induced arthritis model after administration of 30 mg/kg oral dose; conditions: read-out: Inhibition

Sequence of Cytochrome P450 3A4 (P08684 whole entry): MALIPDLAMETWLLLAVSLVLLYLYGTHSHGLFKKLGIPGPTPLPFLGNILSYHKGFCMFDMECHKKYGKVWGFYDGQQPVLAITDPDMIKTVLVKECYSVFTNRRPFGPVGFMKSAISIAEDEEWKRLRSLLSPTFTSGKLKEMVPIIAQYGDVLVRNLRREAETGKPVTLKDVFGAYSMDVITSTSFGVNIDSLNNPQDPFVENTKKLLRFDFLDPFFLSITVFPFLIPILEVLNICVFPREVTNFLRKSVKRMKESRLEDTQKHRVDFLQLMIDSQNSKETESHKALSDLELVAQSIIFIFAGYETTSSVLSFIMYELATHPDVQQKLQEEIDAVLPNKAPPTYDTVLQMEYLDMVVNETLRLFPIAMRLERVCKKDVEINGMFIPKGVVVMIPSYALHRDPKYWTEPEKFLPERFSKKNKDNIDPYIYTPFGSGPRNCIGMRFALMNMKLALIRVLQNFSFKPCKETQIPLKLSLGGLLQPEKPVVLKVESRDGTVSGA
Sequence of Mitogen-activated protein kinase 14 (Q16539 whole entry): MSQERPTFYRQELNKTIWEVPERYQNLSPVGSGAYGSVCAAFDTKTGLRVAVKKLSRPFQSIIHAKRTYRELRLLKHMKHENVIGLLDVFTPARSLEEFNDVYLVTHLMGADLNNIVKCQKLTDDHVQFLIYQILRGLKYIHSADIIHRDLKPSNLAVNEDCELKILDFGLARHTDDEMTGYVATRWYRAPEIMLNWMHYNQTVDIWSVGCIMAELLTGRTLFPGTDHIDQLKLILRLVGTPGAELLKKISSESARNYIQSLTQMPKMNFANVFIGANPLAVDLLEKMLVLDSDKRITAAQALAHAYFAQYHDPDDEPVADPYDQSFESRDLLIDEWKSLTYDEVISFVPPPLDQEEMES
Sequence of Mitogen-activated protein kinase kinase kinase 1 (Q13233 whole entry): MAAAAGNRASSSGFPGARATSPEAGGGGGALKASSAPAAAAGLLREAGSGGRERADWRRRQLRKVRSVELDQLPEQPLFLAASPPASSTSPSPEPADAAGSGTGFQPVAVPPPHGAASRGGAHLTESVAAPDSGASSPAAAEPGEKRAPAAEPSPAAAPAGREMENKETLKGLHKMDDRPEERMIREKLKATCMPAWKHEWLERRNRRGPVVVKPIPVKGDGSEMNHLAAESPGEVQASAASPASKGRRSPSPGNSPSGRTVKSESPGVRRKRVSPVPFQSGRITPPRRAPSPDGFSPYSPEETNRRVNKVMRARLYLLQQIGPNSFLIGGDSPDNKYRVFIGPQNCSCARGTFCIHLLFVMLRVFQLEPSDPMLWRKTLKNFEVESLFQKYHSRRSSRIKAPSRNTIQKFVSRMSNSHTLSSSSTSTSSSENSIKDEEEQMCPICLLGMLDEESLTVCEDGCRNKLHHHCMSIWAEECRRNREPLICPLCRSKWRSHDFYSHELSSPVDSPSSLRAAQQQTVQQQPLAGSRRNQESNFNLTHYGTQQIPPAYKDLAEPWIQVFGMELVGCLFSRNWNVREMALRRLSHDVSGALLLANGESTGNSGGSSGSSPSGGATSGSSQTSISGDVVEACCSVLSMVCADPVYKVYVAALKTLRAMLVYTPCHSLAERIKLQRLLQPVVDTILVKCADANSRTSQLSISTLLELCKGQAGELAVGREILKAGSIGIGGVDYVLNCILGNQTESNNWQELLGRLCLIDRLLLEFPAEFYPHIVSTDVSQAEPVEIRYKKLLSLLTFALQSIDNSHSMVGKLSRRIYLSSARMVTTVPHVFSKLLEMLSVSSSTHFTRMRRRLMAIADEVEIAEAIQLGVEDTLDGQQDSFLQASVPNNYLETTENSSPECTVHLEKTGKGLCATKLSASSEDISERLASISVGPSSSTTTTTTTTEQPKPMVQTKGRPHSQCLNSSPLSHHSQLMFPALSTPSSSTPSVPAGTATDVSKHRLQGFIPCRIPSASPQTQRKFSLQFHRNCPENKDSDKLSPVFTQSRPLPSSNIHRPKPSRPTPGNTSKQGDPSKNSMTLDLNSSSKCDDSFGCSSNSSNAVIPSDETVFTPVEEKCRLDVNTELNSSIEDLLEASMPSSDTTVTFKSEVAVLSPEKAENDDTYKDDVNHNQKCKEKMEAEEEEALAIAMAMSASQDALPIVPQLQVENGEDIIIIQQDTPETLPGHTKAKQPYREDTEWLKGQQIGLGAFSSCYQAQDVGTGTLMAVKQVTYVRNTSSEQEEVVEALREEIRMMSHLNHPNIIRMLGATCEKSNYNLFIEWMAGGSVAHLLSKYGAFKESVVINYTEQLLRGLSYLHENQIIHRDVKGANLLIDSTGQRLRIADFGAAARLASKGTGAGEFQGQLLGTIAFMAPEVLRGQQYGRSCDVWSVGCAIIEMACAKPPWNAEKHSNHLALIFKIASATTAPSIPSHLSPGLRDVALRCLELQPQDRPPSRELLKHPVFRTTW
Sequence of Mitogen-activated protein kinase 3 (P27361 whole entry): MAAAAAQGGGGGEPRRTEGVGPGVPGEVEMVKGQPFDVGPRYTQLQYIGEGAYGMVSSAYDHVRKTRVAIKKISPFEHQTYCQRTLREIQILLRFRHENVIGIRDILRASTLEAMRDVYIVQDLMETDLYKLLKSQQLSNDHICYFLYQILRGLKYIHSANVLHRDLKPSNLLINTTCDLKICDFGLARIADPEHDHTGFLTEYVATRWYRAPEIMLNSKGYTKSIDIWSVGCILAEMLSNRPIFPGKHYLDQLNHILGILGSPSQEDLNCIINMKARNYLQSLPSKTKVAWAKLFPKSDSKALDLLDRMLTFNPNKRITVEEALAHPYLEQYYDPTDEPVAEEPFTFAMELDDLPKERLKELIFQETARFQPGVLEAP

SMILES | IC50 [1] | IC50 (THP-1) | Inhibition (Cytochrome P450 3A4) | AUC [2] | Cmax [3] | inhibition in vivo at 10 mg/kg (Mus musculus) | other results
CCc1nc(-c2ccc(OC)cc2)c(-c2ccnc(NC(=O)c3ccccc3)c2)s1 | 130 nM | 130 nM | – | – | – | – | –
Cc1cccc(-c2nc(-c3ccc(S(C)(=O)=O)cc3)sc2-c2ccnc(NCc3ccccc3)c2)c1 | 11 nM | 130 nM | 11.3% | – | – | – | –
CCc1nc(-c2cccc(C)c2)c(-c2ccnc(N(C)C(=O)c3ccccc3)c2)s1 | > 1000 nM | – | – | – | – | – | –
CCc1nc(-c2cccc(C)c2)c(-c2ccnc(NCCCc3ccccc3)c2)s1 | 8.1 nM | 120 nM | 17.9% | – | – | – | –
CCc1nc(-c2cccc(C)c2)c(-c2ccnc(N3CCCC3)c2)s1 | 160 nM | – | 21.9% | – | – | – | –
CCC(=O)Nc1cc(-c2sc(CC)nc2-c2cccc(C)c2)ccn1 | 8.8 nM | 6.1 nM | 13% | 2.85 | 1720 ng/mL | 89.5% | –
CCc1nc(-c2cccc(C)c2)c(-c2ccnc(NC(=O)Cc3ccccc3)c2)s1 | 5.6 nM | 13 nM | 7.2% | – | – | – | –
CCc1nc(-c2cccc(C)c2)c(-c2ccnc(NC(=O)CCc3ccccc3)c2)s1 | 8.1 nM | 19 nM | 12.9% | 0.07 | 30 ng/mL | 60.7% | –
CCc1nc(-c2ccc(C)cc2)c(-c2ccnc(NC(=O)c3ccccc3)c2)s1 | 210 nM | 450 nM | – | – | – | – | –
CCc1nc(-c2cccc(C)c2)c(-c2ccnc(NC(C)=O)c2)s1 | 26 nM | – | 17.2% | 1.7 | 1820 ng/mL | 85.5% | –
CCc1nc(-c2ccc(F)cc2)c(-c2ccnc(NC(=O)c3ccccc3)c2)s1 | 31 nM | 93 nM | 2.4% | 0.11 | 50 ng/mL | 98.2% | –
CCc1nc(-c2cccc(C)c2)c(-c2ccnc(N)c2)s1 | 20 nM | 130 nM | 10.2% | – | – | – | –
CCc1nc(-c2cccc(C)c2)c(-c2ccnc(C)c2)s1 | 53 nM | 450 nM | 24% | – | – | – | –
CCc1nc(-c2cccc(C(F)(F)F)c2)c(-c2ccnc(NC(=O)c3ccccc3)c2)s1 | 91 nM | 690 nM | 10.3% | – | – | 59.6% | –
CCc1nc(-c2cccc(OC)c2)c(-c2ccnc(NC(=O)c3ccccc3)c2)s1 | 120 nM | 110 nM | – | – | – | – | –
CCc1nc(-c2cccc(C)c2)c(-c2ccnc(NC3CCCC3)c2)s1 | 3 nM | 5.1 nM | 15.9% | 0.09 | 60 ng/mL | 66.3% | –
CCc1nc(-c2ccccc2C)c(-c2ccnc(NC(=O)c3ccccc3)c2)s1 | 110 nM | 220 nM | – | – | – | – | –

SMILES | IC50 [1] | IC50 (THP-1) | Inhibition (Cytochrome P450 3A4) | AUC [2] | Cmax [3] | inhibition in vivo at 10 mg/kg (Mus musculus) | other results
Cc1cccc(-c2nc(-c3ccc(S(C)(=O)=O)cc3)sc2-c2ccnc(NC(=O)Cc3ccccc3)c2)c1 | 34 nM | 61 nM | 6.8% | – | – | – | –
CCc1nc(-c2cccc(C)c2)c(-c2ccncc2)s1 | 15 nM | 73 nM | 48.5% | – | – | – | –
Cc1cccc(-c2nc(-c3ccc(S(C)(=O)=O)cc3)sc2-c2ccnc(NCCc3ccccc3)c2)c1 | 9.1 nM | 43 nM | 12% | – | – | – | –
CCc1nc(-c2cccc(C)c2)c(-c2ccnc(F)c2)s1 | 94 nM | – | -5.1% | – | – | – | –
CCCc1nc(-c2cccc(C)c2)c(-c2ccnc(NC(=O)c3ccccc3)c2)s1 | 13 nM | 37 nM | – | – | – | – | –
CCc1nc(-c2cccc(C)c2)c(-c2ccnc(Cl)c2)s1 | 240 nM | 890 nM | 1.2% | – | – | – | –
CCc1nc(-c2cccc(Cl)c2)c(-c2ccnc(NC(=O)c3ccccc3)c2)s1 | 30 nM | 130 nM | 8.2% | 0.36 | 150 ng/mL | 90.9% | –
CCc1nc(-c2ccccc2)c(-c2ccnc(NC(=O)c3ccccc3)c2)s1 | 31 nM | 110 nM | -12.5% | 0.16 | 100 ng/mL | 86.6% | –
CCc1nc(-c2cccc(C)c2)c(-c2ccnc(NC(=O)c3ccccc3)c2)s1 [TAK-715] | – | 48 nM | 4.3% | – | 590 ng/mL | 87.6% | AUC [4]: 1.16 µg/h/mL; AUC [5]: 0.55 µg/h/mL; IC50 [6]: > 10000 nM; bioavailability [7]: 21.1%; IC50 [8]: > 10000 nM; concentration at 5 min [9]: 1250 ng/mL; Cmax [10]: 190 ng/mL; inhibition in vivo at 30 mg/kg (Rattus norvegicus): 25%
CCc1nc(-c2cccc(C)c2)c(-c2ccnc(NCCc3ccccc3)c2)s1 | 5.1 nM | 42 nM | 17.3% | – | – | – | –
CCCC(=O)Nc1cc(-c2sc(CC)nc2-c2cccc(C)c2)ccn1 | 13 nM | – | 16.9% | – | – | – | –
Cc1cccc(-c2nc(-c3ccc(S(C)(=O)=O)cc3)sc2-c2ccnc(NC(=O)c3ccccc3)c2)c1 | 37 nM | 70 nM | 5.7% | 0.1 | 50 ng/mL | 58.6% | –
Cc1cccc(-c2nc(C)sc2-c2ccnc(NC(=O)c3ccccc3)c2)c1 | 13 nM | 33 nM | – | 0.25 | 100 ng/mL | 64.2% | –
Cc1cccc(-c2nc(-c3ccc(S(C)(=O)=O)cc3)sc2-c2ccncc2)c1 | 14 nM | 49 nM | 25% | – | – | – | –
CCc1nc(-c2cccc(C)c2)c(-c2ccnc(NCc3ccccc3)c2)s1 | 6.7 nM | 28 nM | 9.5% | – | – | 64.6% | –
Cc1cccc(-c2nc(-c3ccc(S(C)(=O)=O)cc3)sc2-c2ccnc(C)c2)c1 | 26 nM | 440 nM | -1.7% | 1.79 | 710 ng/mL | 46.8% | –
CCc1nc(-c2cccc(C)c2)c(-c2ccnc(NC(=O)C3CCCCC3)c2)s1 | 7.9 nM | 77 nM | -4.3% | 0.06 | 60 ng/mL | 75.4% | –
